# Columns and labels:
# [1] = system: HT-29; assay: Growth inhibitory activity against human HT-29 cell line in presence of Hypoxanthine thymidine(HT); format: functional
# Procedure, shortened: (§1)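 Same 4-day MTT growth assay in HCT-116 or HT29 cells, with hypoxanthine 100 µM and thymidine 20 µM (final) added together with the drug. Hypoxanthine stock was in 10 mM NaOH and thymidine in water. Readout was A550 against a time-zero plate. GI50 is the mean of three experiments.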
# [2] = system: HCT-116; assay: Growth inhibitory activity against human HCT116 cell line in presence of Hypoxanthine thymidine(HT); format: functional; procedure, shortened: as §1
# [3] = system: HT-29; assay: Growth inhibitory activity against human HT-29 cell line; format: functional
# Procedure, shortened: (§2)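 HCT-116 or HT29 colon cells in RPMI 1640 with L-glutamine and 10% heat-inactivated FBS, 37 °C, 5% CO2. Cells were plated at densities suited to the growth rate and allowed to attach 4–24 h. Drug from 10 mM DMSO stocks was then added and cells incubated 4 days. MTT readout: 4 h with MTT, formazan dissolved in DMSO:glycine buffer (4:1), A550. A time-zero plate gave the starting density. Values are GI50, mean of three experiments.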
# [4] = system: HCT-116; assay: Growth inhibitory activity against human HCT116 cell line; format: functional; procedure, shortened: as §2
# [5] = target: T1, Dihydrofolate reductase (Rattus norvegicus, UniProt Q920D2); assay: Inhibitory activity against rat liver Dihydrofolate reductase; settings: read-out: I50
# T1 sequence (Q920D2 whole entry): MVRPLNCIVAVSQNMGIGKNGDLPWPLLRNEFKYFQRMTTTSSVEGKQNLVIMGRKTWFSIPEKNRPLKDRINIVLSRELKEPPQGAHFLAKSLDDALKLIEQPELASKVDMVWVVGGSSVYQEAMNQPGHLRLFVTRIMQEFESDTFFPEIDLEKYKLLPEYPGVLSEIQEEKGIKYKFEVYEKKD
GI50 [1],GI50 [2],GI50 [3],GI50 [4],IC50 [5],SMILES
> 50 µM,9 µM,> 50 µM,9 µM,–,CCc1nc(N)nc(N)c1-c1ccc2[nH]c(-c3ccc(Cl)cc3)[n+]([O-])c2c1
–,–,–,–,2.7 µM,CCc1nc(N)nc(N)c1-c1ccc2nn(-c3ccccc3)[n+]([O-])c2c1
–,–,–,–,0.008 µM,CCc1nc(N)nc(N)c1-c1ccc(NCc2ccc(Cl)c(Cl)c2)c([N+](=O)[O-])c1
11.6 µM,7.5 µM,1.5 µM,0.08 µM,–,CCc1nc(N)nc(N)c1-c1ccc(NCc2ccccc2OC)c([N+](=O)[O-])c1
25 µM,5 µM,17 µM,3 µM,–,Nc1ncc(-c2ccc(NCc3ccc(Cl)cc3)c([N+](=O)[O-])c2)cn1
39 µM,22 µM,46 µM,17 µM,–,CCc1nc(N)nc(N)c1-c1ccc2[nH]c(-c3ccc(F)cc3)[n+]([O-])c2c1
9.2 µM,7.4 µM,0.48 µM,0.08 µM,–,CCc1nc(N)nc(N)c1-c1ccc(N(C)Cc2ccccc2)c([N+](=O)[O-])c1
40 µM,38 µM,3.8 µM,0.25 µM,–,CCc1nc(N)nc(N)c1-c1ccc(Cl)c([N+](=O)[O-])c1

# Second part, the molecule before the results:
SMILES,GI50 [1],GI50 [2],GI50 [3],GI50 [4],IC50 [5]
Nc1ncc(-c2ccc(Cl)c([N+](=O)[O-])c2)cn1,> 50 µM,> 50 µM,> 50 µM,> 50 µM,–
CN(Cc1ccccc1)c1ccc(-c2cnc(N)nc2)cc1[N+](=O)[O-],17 µM,> 50 µM,14 µM,> 50 µM,–
Nc1ncc(-c2ccc(NCc3ccc(F)cc3)c([N+](=O)[O-])c2)cn1,38 µM,47 µM,41 µM,48 µM,–
Nc1nc(N)c2[nH]c(Cc3ccc(Cl)c(Cl)c3)nc2n1,–,–,–,–,252 µM
CN(Cc1cnc2nc(N)nc(N)c2n1)c1ccc(C(=O)N[C@@H](CCC(=O)O)C(=O)O)cc1 [METHOTREXATE],> 50 µM,> 50 µM,0.07 µM,0.01 µM,–
COc1cc(NCc2ccc3nc(N)nc(N)c3c2C)cc(OC)c1OC [TRIMETREXATE],21 µM,19 µM,0.01 µM,0.01 µM,–

# From ChEMBL document CHEMBL1138668, “Structural studies on bioactive compounds. 39. Biological consequences of the structural modification of DHFR-inhibitory 2,4-diamino-6-(4-substituted benzylamino-3-nitrophenyl)-6-ethylpyrimidines ('benzoprims')” (J Med Chem, 2004)
